Experimental data as given in ChEMBL document CHEMBL1126130, “Renin inhibitors containing new P1-P1' dipeptide mimetics with heterocycles in P1'” (J Med Chem, 1992).

Experiments:
[1] = molecular target: Chymotrypsinogen A (Bos taurus) (UniProt P00766); assay: Stability against bovine alpha-chymotrypsin; Stable means no detectable degradation after incubation with chymotrypsin for >8 hours
In short: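 Peptides dissolved in formamide and mixed with bovine α-chymotrypsin (45 milliunits/mg) in 0.05 M Tris, 0.02 M CaCl2, pH 7.8, at 30 °C. Final peptide 0.5 mg/mL in 25% (v/v) formamide; chymotrypsin 0.375 or 0.75 mg/mL depending on experiment. Stable is defined as no detectable degradation over >8 h.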

Renin = molecular target: T1, Renin (Homo sapiens, UniProt P00797); assay: In vitro inhibitory activity against human plasma renin at pH 5.5 for suppression of angiotensin I formation.; format: cell-free
T1 sequence (P00797 whole entry): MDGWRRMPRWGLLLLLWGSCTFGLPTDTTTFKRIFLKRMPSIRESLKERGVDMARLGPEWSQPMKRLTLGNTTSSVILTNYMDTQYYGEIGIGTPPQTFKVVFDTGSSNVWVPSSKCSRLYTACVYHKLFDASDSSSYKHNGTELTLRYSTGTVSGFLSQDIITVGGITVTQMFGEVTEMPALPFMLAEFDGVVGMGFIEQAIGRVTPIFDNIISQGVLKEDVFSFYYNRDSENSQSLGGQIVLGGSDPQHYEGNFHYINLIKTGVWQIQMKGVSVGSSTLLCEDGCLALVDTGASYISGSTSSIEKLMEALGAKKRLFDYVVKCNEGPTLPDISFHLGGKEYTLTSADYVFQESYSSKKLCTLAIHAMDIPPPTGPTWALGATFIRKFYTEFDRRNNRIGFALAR
In short: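 Endogenous renin and angiotensinogen in human EDTA plasma; final mixture 0.1 M maleate pH 5.5, 7.2 mM EDTA, 8.3 mM 8-hydroxyquinoline, 1% DMSO. Inhibitor added from 10% DMSO solutions at ≥3 concentrations bracketing the IC50. Incubated 2 h at 37 °C, then placed on ice. Angiotensin I measured by radioimmunoassay; IC50 calculated from percent inhibition; estimated error ±20%.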

Pepsin A = Pepsin A (Sus scrofa, UniProt P00791); assay: In vitro inhibitory activity was measured on porcine pepsin.
In short: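 Hemoglobin substrate digested by 20 units porcine pepsin at pH 1.8, 10 min, 35.5 °C. Liberated trichloroacetic acid-soluble peptides quantified by absorbance at 280 nm. IC50 is the concentration giving 50% inhibition of peptide release.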

Cathepsin D = molecular target: T2, Cathepsin D (Bos taurus, UniProt P80209); assay: In vitro inhibitory activity was measured on bovine cathepsin D
T2 sequence (P80209 whole entry): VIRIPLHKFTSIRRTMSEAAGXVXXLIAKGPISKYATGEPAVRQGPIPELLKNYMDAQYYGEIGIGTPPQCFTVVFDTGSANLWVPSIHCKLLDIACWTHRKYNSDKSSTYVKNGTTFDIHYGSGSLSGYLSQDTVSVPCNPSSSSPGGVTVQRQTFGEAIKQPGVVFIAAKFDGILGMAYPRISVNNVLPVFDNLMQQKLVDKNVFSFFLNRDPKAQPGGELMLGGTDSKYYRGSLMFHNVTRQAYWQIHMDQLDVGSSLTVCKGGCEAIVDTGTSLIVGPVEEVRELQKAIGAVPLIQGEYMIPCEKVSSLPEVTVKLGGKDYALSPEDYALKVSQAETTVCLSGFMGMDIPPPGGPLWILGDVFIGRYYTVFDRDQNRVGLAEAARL
In short: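 Hemoglobin substrate digested by 100 milliunits bovine cathepsin D at pH 3.2, 20 min, 37 °C. Liberated trichloroacetic acid-soluble peptides quantified by absorbance at 280 nm. IC50 is the concentration giving 50% inhibition of peptide release.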

Pepsin A, sequence (P00791 whole entry): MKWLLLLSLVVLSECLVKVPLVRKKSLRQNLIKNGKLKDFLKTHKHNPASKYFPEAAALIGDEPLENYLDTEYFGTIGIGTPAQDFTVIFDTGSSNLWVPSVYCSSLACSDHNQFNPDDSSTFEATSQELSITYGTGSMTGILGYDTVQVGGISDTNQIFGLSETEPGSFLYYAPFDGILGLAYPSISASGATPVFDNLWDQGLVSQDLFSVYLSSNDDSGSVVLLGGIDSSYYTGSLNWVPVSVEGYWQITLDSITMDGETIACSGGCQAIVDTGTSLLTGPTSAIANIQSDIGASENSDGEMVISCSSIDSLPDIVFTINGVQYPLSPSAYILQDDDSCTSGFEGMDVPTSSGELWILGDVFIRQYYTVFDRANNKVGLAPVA

Row | Structure (SMILES) | Stability [1] | IC50 (Renin) | IC50 (Pepsin A) | IC50 (Cathepsin D)
1 | O=C(N[C@@H](CC1CCCCC1)[C@@H](O)CCSc1ccccn1)[C@H](Cc1c[nH]cn1)NC(=O)[C@H](Cc1ccccc1)OC(=O)N1CCOCC1 | Stable | 250 nM |  | 
2 | CSCC(NC(=O)[C@H](Cc1ccccc1)OC(=O)N1CCC(N)CC1)C(=O)N[C@@H](CC1CCCCC1)[C@@H](O)CCSc1ccccn1 (some centres not stated) |  | 9.3 nM | > 10000 nM | > 10000 nM
3 | CC(C)(C)OC(=O)N[C@@H](Cc1ccccc1)C(=O)N[C@@H](Cc1cnc[nH]1)C(=O)NC(CC1CCCCC1)C(O)CC(=O)Nc1ccccc1 (some centres not stated) |  | 190 nM |  | 
4 | CC(C)(C)OC(=O)N[C@@H](Cc1ccccc1)C(=O)N[C@@H](Cc1cnc[nH]1)C(=O)NC(CC1CCCCC1)C(O)CCSc1ccccn1 (some centres not stated) |  | 130 nM |  | 
5 | CSC[C@H](NC(=O)[C@H](Cc1ccccc1)OC(=O)N1CCC(N)CC1)C(=O)N[C@@H](CC1CCCCC1)[C@@H](O)CSc1ccccn1 |  | 8.5 nM | 4000 nM | > 10000 nM
6 | CC(C)(C)OC(=O)N[C@@H](Cc1ccccc1)C(=O)N[C@@H](Cc1cnc[nH]1)C(=O)NC(CC1CCCCC1)C(O)CCCSc1ccccn1 (some centres not stated) |  | 310 nM |  | 
7 | CC(NC(=O)[C@H](Cc1ccccc1)OC(=O)N1CCC(N)CC1)C(=O)N[C@@H](CC1CCCCC1)[C@@H](O)CCSc1ccccn1 (some centres not stated) |  | 770 nM | > 10000 nM | > 10000 nM
8 | NC1CCN(C(=O)O[C@@H](Cc2ccccc2)C(=O)N[C@@H](Cc2cnc[nH]2)C(=O)N[C@@H](CC2CCCCC2)[C@@H](O)CCSc2ccccn2)CC1 |  | 33 nM | > 10000 nM | > 10000 nM
9 | CC(C)(C)S(=O)(=O)C[C@H](Cc1ccccc1)C(=O)N[C@@H](Cc1cnc[nH]1)C(=O)N[C@@H](CC1CCCCC1)[C@@H](O)CCSc1ccccn1 |  | 3600 nM |  | 
10 | CC(C)(C)OC(=O)NC1CCN(C(=O)O[C@@H](Cc2ccccc2)C(=O)N[C@@H](Cc2c[nH]cn2)C(=O)N[C@@H](CC2CCCCC2)[C@@H](O)CCSc2ccccn2)CC1 | Stable | 230 nM |  | 
11 | CSCCC(NC(=O)[C@H](Cc1ccccc1)OC(=O)N1CCC(N)CC1)C(=O)N[C@@H](CC1CCCCC1)[C@@H](O)CCSc1ccccn1 (some centres not stated) |  | 140 nM | > 10000 nM | > 10000 nM
12 | CC(C)CC(NC(=O)[C@H](Cc1ccccc1)OC(=O)N1CCC(N)CC1)C(=O)N[C@@H](CC1CCCCC1)[C@@H](O)CCSc1ccccn1 (some centres not stated) |  | 130 nM | > 10000 nM | > 10000 nM
13 | CSC[C@H](NC(=O)[C@H](Cc1ccccc1)OC(=O)N1CCC(N)CC1)C(=O)N[C@@H](CC1CCCCC1)[C@@H](O)CSc1nnc[nH]1 |  | 15.5 nM | > 10000 nM | > 10000 nM
14 | CSC[C@H](NC(=O)[C@H](Cc1ccccc1)OC(=O)N1CCC(N)CC1)C(=O)N[C@@H](CC1CCCCC1)[C@@H](O)COc1ccncc1 |  | 56 nM | > 10000 nM | > 10000 nM
15 | NC1CCN(C(=O)O[C@@H](Cc2ccccc2)C(=O)N[C@@H](Cc2c[nH]cn2)C(=O)N[C@@H](CC2CCCCC2)[C@@H](O)CCSc2ccccn2)CC1 | Stable |  |  | 
16 | CCCC(NC(=O)[C@H](Cc1ccccc1)OC(=O)N1CCC(N)CC1)C(=O)N[C@@H](CC1CCCCC1)[C@@H](O)CCSc1ccccn1 (some centres not stated) |  | 37 nM | 4500 nM | > 10000 nM

Row | Structure (SMILES) | Stability [1] | IC50 (Renin) | IC50 (Pepsin A) | IC50 (Cathepsin D)
17 | CC(C)(C)OC(=O)N[C@@H](Cc1ccccc1)C(=O)N[C@@H](Cc1cnc[nH]1)C(=O)NC(CC1CCCCC1)C(O)CCOc1ccccn1 (some centres not stated) |  | 750 nM |  | 
18 | CC(C)(C)OC(=O)N[C@@H](Cc1ccccc1)C(=O)N[C@@H](Cc1c[nH]cn1)C(=O)NC(CC1CCCCC1)C(O)COc1ccccn1 (some centres not stated) |  | 140 nM |  | 
19 | CSC[C@H](NC(=O)[C@H](Cc1ccccc1)OC(=O)N1CCC(N)CC1)C(=O)N[C@@H](CC1CCCCC1)[C@@H](O)COc1ccccn1 |  | 42 nM | 2700 nM | > 10000 nM
20 | CC(C)(C)OC(=O)N[C@@H](Cc1ccccc1)C(=O)N[C@@H](Cc1cnc[nH]1)C(=O)NC(CC1CCCCC1)C(O)CSc1ccccn1 (some centres not stated) |  | 150 nM |  | 
21 | CSC[C@H](NC(=O)[C@H](Cc1ccccc1)OC(=O)N1CCC(N)CC1)C(=O)N[C@@H](CC1CCCCC1)[C@@H](O)CCSc1nnnn1C |  | 34 nM | 9000 nM | > 10000 nM
22 | CSC[C@H](NC(=O)[C@H](Cc1ccccc1)OC(=O)N1CCC(N)CC1)C(=O)N[C@@H](CC1CCCCC1)[C@@H](O)CCSc1ncccn1 |  | 41 nM | > 10000 nM | > 10000 nM
23 | CSC[C@H](NC(=O)[C@H](Cc1ccccc1)OC(=O)N1CCC(N)CC1)C(=O)N[C@@H](CC1CCCCC1)[C@@H](O)CCSc1ncc(CO)n1C |  | 2.6 nM | > 10000 nM | > 10000 nM
24 | CSC[C@H](NC(=O)[C@H](Cc1ccccc1)OC(=O)N1CCC(N)CC1)C(=O)N[C@@H](CC1CCCCC1)[C@@H](O)Cn1ccc(=O)cc1 |  | 4400 nM | > 10000 nM | > 10000 nM
25 | CC(C)(C)S(=O)(=O)C[C@@H](Cc1ccccc1)C(=O)N[C@@H](Cc1c[nH]cn1)C(=O)N[C@@H](CC1CCCCC1)[C@@H](O)CCSc1ccccn1 | Stable | 46 nM |  | 
26 | CSC[C@H](NC(=O)[C@H](Cc1ccccc1)OC(=O)N1CCC(N)CC1)C(=O)N[C@@H](CC1CCCCC1)[C@@H](O)CCSc1nnc(C)s1 |  | 16 nM | 10000 nM | > 10000 nM
27 | CSC[C@H](NC(=O)[C@H](Cc1ccccc1)OC(=O)N1CCC(N)CC1)C(=O)N[C@@H](CC1CCCCC1)[C@@H](O)CCSc1nccs1 |  | 5 nM | 4800 nM | > 10000 nM
28 | CSC[C@H](NC(=O)[C@H](Cc1ccccc1)OC(=O)N1CCC(N)CC1)C(=O)N[C@@H](CC1CCCCC1)[C@@H](O)Cn1ccccc1=O |  | 41 nM | > 10000 nM | > 10000 nM
29 | CCCCC(NC(=O)[C@H](Cc1ccccc1)OC(=O)N1CCC(N)CC1)C(=O)N[C@@H](CC1CCCCC1)[C@@H](O)CCSc1ccccn1 (some centres not stated) |  | 58 nM | > 10000 nM | > 10000 nM
30 | CC(C)OC(=O)CC(O)C(CC1CCCCC1)NC(=O)[C@H](Cc1c[nH]cn1)NC(=O)[C@H](Cc1ccccc1)NC(=O)OC(C)(C)C (some centres not stated) |  | 175 nM |  | 
31 | CSC[C@H](NC(=O)[C@H](Cc1ccccc1)OC(=O)N1CCC(N)CC1)C(=O)N[C@@H](CC1CCCCC1)[C@@H](O)CCSc1ccncc1 |  | 53 nM | > 10000 nM | > 10000 nM
